PERK inh – block of dimerizer-induced PERK translation repression, primary screen, PERK inhibitor project, CHO PERK-DD cells, SEAP luminescence, HTS; CHO PERK-DD fusion, SEAP luminescence translation reporter; inhibition, % at 5.6 µM; 220,000 tested, 0.17% active;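 active = inhibition above the mean inhibition of all tested compounds plus 3 SD, set separately per screening campaign, cut at about 2.9% in these data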;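 note: PERK kinase domain activated by AP20187 dimerizer at 100 nM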
14-3-3 Bad PPI – inhibitors of 14-3-3 zeta/Bad binding, primary screen, biochemical, TR-FRET, bovine 14-3-3 zeta; 14-3-3 protein zeta/delta (Bos taurus), P63103; TR-FRET 14-3-3zeta/Dy647-pBad peptide displacement, 1 h; inhibition, % at 21.7 µM; 220,000 tested, 0.71% active;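 active = inhibition above about 70%, limit read from the data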
Target sequence (P63103 whole entry, looked up): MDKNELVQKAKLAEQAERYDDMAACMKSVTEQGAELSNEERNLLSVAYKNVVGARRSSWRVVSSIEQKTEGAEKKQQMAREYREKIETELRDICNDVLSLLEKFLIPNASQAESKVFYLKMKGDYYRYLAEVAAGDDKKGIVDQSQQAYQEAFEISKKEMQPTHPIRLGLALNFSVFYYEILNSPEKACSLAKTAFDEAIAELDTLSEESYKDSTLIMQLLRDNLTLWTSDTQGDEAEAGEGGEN
p97 inhibitor – inhibitors of human p97 ATPase, primary screen, biochemical; recombinant p97 ATPase, Kinase-Glo ATP luminescence, 3 h; 220,000 tested, 0.42% active; Transitional endoplasmic reticulum ATPase (Homo sapiens), P55072; inhibition, % at 8 µM; in the data active = inhibition above about 15%
Calb biofilm kill – clotrimazole potentiators killing C. albicans biofilm, primary screen, 4-compound mixtures; C. albicans biofilm persisters + clotrimazole, fluorescence viability; primary screen in compound mixtures of four per well; inhibition, % at 7.6 µM; 120,000 tested, 0.02% active; AID 1242, 2008;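 active = inhibition above 30.3% in the primary screen of four-compound pools, then above 30% when the compound was retested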;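 note: compounds exposed to preformed 24 h biofilms for 48 h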
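Assay system: C. albicans biofilms / Medium: RPMI/MOPS medium, pH 7.0 / Schedule: biofilm formation 24 h, compound exposure 48 h, 37 °C / Measured by: Alamar Blue fluorescence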
eIF4E 4G PPI – eIF4E–eIF4G protein interaction inhibitors, primary screen, biochemical, uHTS, TR-FRET, eIF4GI fragment. Eukaryotic translation initiation factor 4E (Mus musculus) + Eukaryotic translation …. TR-FRET eIF4E-eIF4GI(517-606) binding, 2 h. inhibition, % at 21.7 µM. 220,000 tested, 0.37% active. AID 782, 2007;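 active = inhibition above about 30%, limit read from the data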
Hck Nef HTS – inhibitors of Nef-activated human Hck kinase, primary screen, biochemical, Z-Lyte FRET, 384-well, Hck-YEEI | AID 463187, 2010 | 220,000 tested, 0.68% active | inhibition, % at 20 µM | Tyrosine-protein kinase HCK (Homo sapiens), P08631 | Recombinant Hck-YEEI plus Nef, Z-Lyte FRET kinase assay;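 active = Hck-Nef kinase inhibition above about 50%, limit read from the data; inactive = inhibition below that limit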
Numbers stand for hits; 0 = inactive; - = not tested or not shown; [ ] = remark or other dose. Shown are actives, neighbours in structure and some others; about 2.2% of the full set was active somewhere.

SMILES	PERK inh	14-3-3 Bad PPI	p97 inhibitor	Calb biofilm kill	eIF4E 4G PPI	Hck Nef HTS
COC(=O)c1c(C)c[nH]c1C	0	0	0	0	0	0
CCn1nc([N+](=O)[O-])c(C(C#N)c2nc3ccccc3n2C)c(Cl)c1=O (stereo not drawn)	0	0	0	0	0	0
COc1cc(Sc2ccc(C)cc2)c(OC)cc1N	0	76	0	-	0	0
CCC(=O)NCC(c1cccs1)N1CCOCC1 (stereo not drawn)	0	85	0	-	0	0
Cc1cc(C)c(S(=O)(=O)/N=C2/C=C(Sc3ncn[nH]3)C(=O)c3ccccc32)cc1C	0	76[fluorescence artefact?]	0	0	0	0
N=c1c(C(=O)NC2CCCC2)cc2c(=O)n3ccccc3nc2n1CCN1CCOCC1	0	0	0	-	0	0
S=C(Sc1ccc(Cl)cc1)Sc1ccc(Cl)cc1	0	0	0	0	0	0
O=C(NCc1ccc2c(c1)CCO2)Nc1ccccc1	0	0	0	0	0	0
CC1CCN(c2c(NCC3CCC(C(=O)NC4CCCCCC4)CC3)c(=O)c2=O)CC1 (stereo not drawn)	0	86.2	0	0	0	0
Cc1nc2ccc(NC3=NCCCCC3)cc2s1	0	79	0	-	0	0
FC(F)(F)c1ccc(NC(=S)NCc2ccccc2)cc1	0	0	0	0	0	0
CC1CCN(C(C)C(=O)Nc2ccccc2-c2ccccc2)CC1 (stereo not drawn)	0	85	0	-	0	0
COc1ccc(C)cc1S(=O)(=O)N1CCC(C(=O)NCCc2ccccc2)CC1	0	0	0	0	0	0
CCOC(=O)c1c(C)oc2ccc(O)cc12	3.4	0	0	-	0	0
COc1cc(/C=N\Nc2nc(-c3ccc(C)cc3)c(NC(C)=O)s2)ccc1O	0	0	0	0	0	105.4
COc1cccc(N=c2oc3cc(O)ccc3cc2C(=O)NCC2CCCO2)c1 (stereo not drawn)	0	0	0	0	0	82
C#CCOCCOCCOCCNc1nc(N2CCN(C(=O)[C@H](CCC(=O)O)n3cc(C(N)Cc4ccc(O)cc4)nn3)CC2)nc(N2CCN(C(=O)[C@H](Cc3cc4ccccc4[nH]3)n3cc(C(N)[C@H](C)CC)nn3)CC2)n1 (stereo partly drawn)	0	0	0	0	0	0
O=C(O)c1ccc2c(c1)C(=O)N(c1cccc(-c3nc4ccccc4s3)c1)C2=O	0	0	0	0	46.3	0
O=C(c1cccc(N2C(=O)C3C4C=CC(C4)C3C2=O)c1)N1CCCCCC1 (stereo not drawn)	0	76.9	0	-	0	0
COc1cc2c(cc1N/C=C(\C#N)c1nc(-c3ccccc3)cs1)oc1ccccc12	0	86	0	0	0	0
O=C(N/N=C/c1ccccn1)NC12CC3CC(CC(C3)C1)C2	0	0	0	0	0	0
Cc1cc(=O)oc2c(CN3CCN(C)CC3)c(O)c(Cl)cc12	0	0	0	-	0	105.8
Nc1ccc(O)c2c1C(=O)c1ccccc1C2=O	0	0	0	0	31[fluorescence artefact?]	0
N#Cc1c(-c2ccccc2)nc(SCC(=O)N(c2ccccc2)c2ccccc2)[nH]c1=O	0	0	0	0	0	0
COc1cc([N+](=O)[O-])ccc1-c1ccc(C(=O)Nc2ccc(NC(C)=O)cc2)o1	0	95.3[fluorescence artefact?]	0	0	0	0
SMILES	PERK inh	14-3-3 Bad PPI	p97 inhibitor	Calb biofilm kill	eIF4E 4G PPI	Hck Nef HTS
O=C1NC(=O)/C(=C\c2ccc(O)cc2O)S1	0	86.5	0	0	0	0
Cc1c(Br)cc(C(=O)O)c(C)c1C	0	0	0	-	0	0
O=C(O)c1cccnc1SCc1ccccc1Cl	0	0	0	0	0	0
COCCn1c(CN2CCN(C)CC2)nc2c1c(=O)n(C)c(=O)n2C	0	0	0	-	0	0
O=S(=O)(O/N=C1\CCCc2ccccc21)c1ccccc1	0	0	0	-	0	0
CCC(Sc1nc(-c2ccccc2)cc(=O)[nH]1)C(=O)O (stereo not drawn)	3.0	0	0	-	0	0
CCN1CCN(Cc2ccc(NC(=O)c3cc(NC(=O)c4cnn(-c5ccccc5)c4N)cc(OC)c3)cc2C(F)(F)F)CC1	-	0	-	0	0	0
O=c1[nH]c(-c2ccc(F)cc2)nc2c1sc(=S)n2-c1ccccc1	0	0	0	0	0	0
COc1ccc(C(=O)Oc2cc(C)[nH]c(=O)c2[N+](=O)[O-])cc1	0	0	0	0	0	0
NC(=O)CSc1nnc(CSc2ncccn2)n1-c1ccccc1	3.0	0	0	0	0	0
CCN(CC(=O)NC(C)(C)C)Cc1nc2c(Br)cc(Br)cc2c(=O)[nH]1	0	0	0	0	0	0
O=C(CN(Cc1ccco1)S(=O)(=O)c1ccccc1)N/N=C/c1ccccc1C(=O)O	0	0	0	0	0	0
O=C(Cc1ccccc1)Nn1cnc2ccccc21	0	78.0	0	-	0	0
COc1ccccc1NC(=O)c1sc2nc(-c3ccco3)ccc2c1N	0	0	0	-	0	0
Oc1cccc2cnccc12	0	0	0	0	0	0
O=C(CN1CCCC1)Nc1c2c(nc3ccccc13)N(Cc1ccccc1)CC2	0	84	0	-	0	0
CN1CCN(Cc2c(O)c(Cl)cc3c(-c4ccccc4)cc(=O)oc23)CC1	0	0	0	-	0	0
COc1cc(C)c(CNc2cccc(C)c2)cc1C	0	73	0	-	0	0
Nc1ccc(S(=O)(=O)N2CCCc3ccccc32)cc1	0	0	0	-	62.4	0
COc1cc(CN2CCC(C(=O)N3CCC(C)CC3)CC2)cc(Br)c1O	0	79	0	-	0	0
O=C(NCc1ccco1)c1cccn2c(=O)c3cc4ccccc4cc3nc12	0	0	0	-	0	0
COc1cc(O)c(C(CC(=O)N2CCOCC2)c2cc(OC)c(OC)c(OC)c2)c(OC)c1 (stereo not drawn)	-	0	-	0	0	0
c1ccc(-c2nc(-c3ccncc3)n[nH]2)nc1	0	0	0	0	54	0
Cc1cc(C(=O)OCC(=O)Nc2cc(S(=O)(=O)N3CCOCC3)ccc2Cl)c(C)o1	0	0	16	-	0	0
Cn1nc(C(F)(F)F)c(-c2ccccc2)c1NC(=O)CSCC(=O)O	0	0	0	0	0	0
Cc1ccc(-c2nc3cccnc3s2)cc1NC(=O)C1c2ccccc2Oc2ccccc21	0	78	0	0	0	0
COc1ccccc1-c1c(C(F)(F)F)oc2cc(OC(=O)c3ccc([N+](=O)[O-])cc3)ccc2c1=O	0	0	0	0	0	0
CCC(C(=O)Nc1cccc(C(=O)O)c1C)c1ccccc1 (stereo not drawn)	3.5	0	0	0	0	0
O=C1c2ccncc2C(=O)N1c1cccc(Cl)c1	4.0	0	0	0	0	0
